The results in this text go back to ChEMBL document CHEMBL1800022, “Structure-activity relationships of a series of analogues of the RFamide-related peptide 26RFa” (J Med Chem, 2011).

pEC50: −log10 of the molar value. Non-standard residues stand in square brackets, D forms with d. Residues, ends and D or L forms follow the SMILES beside them. *: point of attachment. Adamantane1carbonyl = O=C(C12CC3CC(CC(C3)C1)C2)*; Cha = N[C@@H](CC1CCCCC1)C(=O)O; Tle = CC(C)(C)[C@H](N)C(=O)O; X3 = C1CCN(N(N2CCCCC2)*)CC1; hSer = N[C@@H](CCO)C(=O)O; Nle = CCCC[C@H](N)C(=O)O; 2Furoyl = O=C(c1ccco1)*; Nva = CCC[C@H](N)C(=O)O; Abu = CC[C@H](N)C(=O)O; Cbz = O=C(OCc1ccccc1)*; X1 = CCN(Cc1ccccc1)*; Bz = O=C(c1ccccc1)*

This experiment concerns the target T1, Pyroglutamylated RF-amide peptide receptor (Homo sapiens, UniProt Q96P65).
T1 sequence (Q96P65 whole entry): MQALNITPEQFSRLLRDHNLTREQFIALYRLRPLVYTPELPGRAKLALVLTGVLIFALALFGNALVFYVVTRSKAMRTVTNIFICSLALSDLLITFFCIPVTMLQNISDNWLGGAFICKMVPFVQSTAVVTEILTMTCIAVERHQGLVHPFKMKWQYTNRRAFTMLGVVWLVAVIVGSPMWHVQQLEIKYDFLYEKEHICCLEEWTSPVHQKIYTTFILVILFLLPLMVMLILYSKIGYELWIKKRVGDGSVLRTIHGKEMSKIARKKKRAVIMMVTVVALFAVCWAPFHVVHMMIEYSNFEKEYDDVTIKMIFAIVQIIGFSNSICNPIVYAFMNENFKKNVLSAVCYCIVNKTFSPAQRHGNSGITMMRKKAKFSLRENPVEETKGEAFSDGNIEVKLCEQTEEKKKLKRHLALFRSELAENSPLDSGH
Briefly: Agonist activity at DYKDDDDK-flagged human GPR103 receptor expressed in CHO-K1 cells co-expressing G-protein alpha16 assessed as stimulation of calcium mobilization after 2 mins by fluorometric analysis. The class given is functional, cell-based. The method, boiled down:
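CHO-K1 cells stably expressing Gα16 and C-terminally flag-tagged human GPR103 (Geneticin-selected), plated at 40 000 cells/well 24 h before assay. Loaded with 2 μM Fluo-4AM for 1 h, washed, then 30 min in HBSS with 2.5 mM probenecid and 5 mM HEPES. Peptides added at 10^-12 to 10^-5 M final and fluorescence read for 2 min. Triplicates; EC50 from sigmoidal variable-slope fit, at least three experiments.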
For the compound `CC[C@@H](C)[C@H](NC(=O)[C@H](Cc1ccccc1)NC(=O)CNC(=O)CN)C(=O)N[C@@H](Cc1ccccc1)C(=O)N[C@@H](CCCN=C(N)N)C(=O)N[C@@H](Cc1ccccc1)C(N)=O`, the pEC50 (commonly −log10 of the EC50, conventionally taken in molar units) is 6.09.

On to `N=C(N)NCCC[C@H](NC(=O)[C@H](Cc1ccccc1)NC(=O)[C@H](CO)NC(=O)[C@H](Cc1ccccc1)NC(=O)CNC(=O)CN)C(=O)N[C@@H](Cc1ccccc1)C(N)=O`, for which the pEC50 was 6.13.

On to `NCC(=O)NCC(=O)N[C@@H](Cc1ccccc1)C(=O)N[C@H](CO)C(=O)N[C@@H](Cc1ccccc1)C(=O)N[C@@H](CCCN=C(N)N)C(=O)N[C@@H](Cc1ccccc1)C(N)=O`, for which the pEC50 is 5.30.

Regarding `NC(=O)[C@H](Cc1ccccc1)NC(=O)[C@H](CCCN=C(N)N)NC(=O)[C@H](Cc1ccccc1)NC(=O)[C@H](CO)NC(=O)[C@H](Cc1ccccc1)NC(=O)CNC(=O)CNC(=O)c1ccco1` (2Furoyl-GGFSFRF-NH2), the pEC50 is 6.16.

Turning to `CC(=O)NCC(=O)NCC(=O)N[C@@H](Cc1ccccc1)C(=O)N[C@@H](CO)C(=O)N[C@@H](Cc1ccccc1)C(=O)N[C@@H](CCCNC(=N)N)C(=O)N[C@@H](Cc1ccccc1)C(N)=O` (Ac-GGFSFRF-NH2), the pEC50 was 5.84.

As to `N=C(N)NCCC[C@H](NC(=O)[C@H](Cc1ccccc1)NC(=O)[C@H](CO)NC(=O)[C@H](Cc1ccccc1)NC(=O)CNC(=O)CNC(=O)C12CC3CC(CC(C3)C1)C2)C(=O)N[C@@H](Cc1ccccc1)C(N)=O` (Adamantane1carbonyl-GGFSFRF-NH2), the pEC50 is 6.23.

For `N=C(N)NCCC[C@H](NC(=O)[C@H](Cc1ccccc1)NC(=O)[C@H](CO)NC(=O)[C@H](Cc1ccccc1)NC(=O)CNC(=O)CNC(=O)c1ccccc1)C(=O)N[C@@H](Cc1ccccc1)C(N)=O` (Bz-GGFSFRF-NH2), the negative-log EC50 (pEC50) is 6.14.

With `NC(=O)[C@H](Cc1ccccc1)NC(=O)[C@H](CCCN=C(N)N)NC(=O)[C@H](Cc1ccccc1)NC(=O)[C@H](CO)NC(=O)[C@H](Cc1ccccc1)NC(=O)CNC(=O)CNC(=O)OCc1ccccc1` (Cbz-GGFSFRF-NH2), the pEC50 is 6.08.

Regarding `C[C@H](N)C(=O)NCC(=O)N[C@@H](Cc1ccccc1)C(=O)N[C@@H](CO)C(=O)N[C@@H](Cc1ccccc1)C(=O)N[C@@H](CCCNC(=N)N)C(=O)N[C@@H](Cc1ccccc1)C(N)=O` (H-AGFSFRF-NH2), the pEC50 was 5.47.

As to `CC(C)C[C@H](NC(=O)[C@H](CCC(=O)O)NC(=O)[C@H](CCC(=O)O)NC(=O)[C@H](C)NC(=O)[C@H](CC(C)C)NC(=O)[C@@H](NC(=O)CNC(=O)[C@H](CC(C)C)NC(=O)[C@@H]1CCCN1C(=O)CNC(=O)[C@H](CO)NC(=O)[C@H](C)N)[C@@H](C)O)C(=O)N[C@@H](CO)C(=O)N[C@@H](CO)C(=O)N[C@@H](Cc1ccc(O)cc1)C(=O)N[C@@H](CO)C(=O)N[C@@H](CCCNC(=N)N)C(=O)N[C@@H](CCCNC(=N)N)C(=O)N[C@@H](CCCCN)C(=O)NCC(=O)NCC(=O)N[C@@H](Cc1ccccc1)C(=O)N[C@@H](CO)C(=O)N[C@@H](Cc1ccccc1)C(=O)N[C@@H](CCCNC(=N)N)C(=O)N[C@@H](Cc1ccccc1)C(N)=O` (H-ASGPLGTLAEELSSYSRRKGGFSFRF-NH2), the pEC50 was 8.31.

As to `CC(C)C[C@H](NC(=O)[C@H](CCC(=O)O)NC(=O)[C@@H](N)CCC(=O)O)C(=O)N[C@@H](CC(N)=O)C(=O)NCC(=O)N[C@@H](Cc1ccc(O)cc1)C(=O)N[C@@H](CO)C(=O)N[C@@H](CCCNC(=N)N)C(=O)N[C@@H](CCCCN)C(=O)N[C@@H](CCCCN)C(=O)NCC(=O)NCC(=O)N[C@@H](Cc1ccccc1)C(=O)N[C@@H](CO)C(=O)N[C@@H](Cc1ccccc1)C(=O)N[C@@H](CCCNC(=N)N)C(=O)N[C@@H](Cc1ccccc1)C(N)=O` (H-EELNGYSRKKGGFSFRF-NH2), the pEC50 is 7.43.

Consider `C[C@H](NC(=O)[C@H](Cc1cnc[nH]1)NC(=O)[C@@H](N)CCC(=O)O)C(=O)NCC(=O)N[C@@H](CS)C(=O)N[C@@H](CCCN=C(N)N)C(=O)N[C@@H](Cc1ccccc1)C(=O)N[C@@H](CCCN=C(N)N)C(=O)N[C@@H](Cc1ccccc1)C(N)=O` (H-EHAGCRFRF-NH2), for which the pEC50 is 5.54.

`C[C@H](NC(=O)CN)C(=O)N[C@@H](Cc1ccccc1)C(=O)N[C@@H](CO)C(=O)N[C@@H](Cc1ccccc1)C(=O)N[C@@H](CCCN=C(N)N)C(=O)N[C@@H](Cc1ccccc1)C(N)=O` (H-GAFSFRF-NH2): the pEC50 is 5.53.

Take `C[C@H](NC(=O)CNC(=O)CN)C(=O)N[C@@H](CO)C(=O)N[C@@H](Cc1ccccc1)C(=O)N[C@@H](CCCNC(=N)N)C(=O)N[C@@H](Cc1ccccc1)C(N)=O` (H-GGASFRF-NH2): the pEC50 was 5.88.

With `C[C@H](NC(=O)[C@H](Cc1ccccc1)NC(=O)CNC(=O)CN)C(=O)N[C@@H](Cc1ccccc1)C(=O)N[C@@H](CCCNC(=N)N)C(=O)N[C@@H](Cc1ccccc1)C(N)=O` (H-GGFAFRF-NH2), the pEC50 was 5.88.

Take `CC(C)C[C@H](NC(=O)[C@H](Cc1ccccc1)NC(=O)CNC(=O)CN)C(=O)N[C@@H](Cc1ccccc1)C(=O)N[C@@H](CCCN=C(N)N)C(=O)N[C@@H](Cc1ccccc1)C(N)=O` (H-GGFLFRF-NH2): the pEC50 was 5.83.

As to `CCN(Cc1ccccc1)C(=O)[C@H](Cc1ccccc1)NC(=O)[C@H](CCCN=C(N)N)NC(=O)[C@H](Cc1ccccc1)NC(=O)[C@H](CO)NC(=O)[C@H](Cc1ccccc1)NC(=O)CNC(=O)CN` (H-GGFSFRF-X1), the pEC50 is 5.96.

On to `NCC(=O)NCC(=O)N[C@@H](Cc1ccccc1)C(=O)N[C@@H](CO)C(=O)N[C@@H](Cc1ccccc1)C(=O)N[C@@H](CCCN=C(N)N)C(=O)N[C@@H](Cc1ccccc1)C(=O)N(N1CCCCC1)N1CCCCC1` (H-GGFSFRF-X3), for which the pEC50 was 5.92.

For the compound `CC(C)[C@H](NC(=O)[C@H](Cc1ccccc1)NC(=O)CNC(=O)CN)C(=O)N[C@@H](Cc1ccccc1)C(=O)N[C@@H](CCCN=C(N)N)C(=O)N[C@@H](Cc1ccccc1)C(N)=O` (H-GGFVFRF-NH2), the pEC50 is 5.79.

Turning to `CC[C@H](NC(=O)[C@H](Cc1ccccc1)NC(=O)CNC(=O)CN)C(=O)N[C@@H](Cc1ccccc1)C(=O)N[C@@H](CCCNC(=N)N)C(=O)N[C@@H](Cc1ccccc1)C(N)=O` (H-GGF[Abu]FRF-NH2), the pEC50 was 6.45.

Consider `N=C(N)NCCC[C@H](NC(=O)[C@H](Cc1ccccc1)NC(=O)[C@H](CC1CCCCC1)NC(=O)[C@H](Cc1ccccc1)NC(=O)CNC(=O)CN)C(=O)N[C@@H](Cc1ccccc1)C(N)=O` (H-GGF[Cha]FRF-NH2), for which the pEC50 is 5.96.

Turning to `CCCC[C@H](NC(=O)[C@H](Cc1ccccc1)NC(=O)CNC(=O)CN)C(=O)N[C@@H](Cc1ccccc1)C(=O)N[C@@H](CCCN=C(N)N)C(=O)N[C@@H](Cc1ccccc1)C(N)=O` (H-GGF[Nle]FRF-NH2), the pEC50 is 6.13.

`CCC[C@H](NC(=O)[C@H](Cc1ccccc1)NC(=O)CNC(=O)CN)C(=O)N[C@@H](Cc1ccccc1)C(=O)N[C@@H](CCCNC(=N)N)C(=O)N[C@@H](Cc1ccccc1)C(N)=O` (H-GGF[Nva]FRF-NH2): the pEC50 is 6.63.

On to `CC(C)(C)[C@H](NC(=O)[C@H](Cc1ccccc1)NC(=O)CNC(=O)CN)C(=O)N[C@@H](Cc1ccccc1)C(=O)N[C@@H](CCCN=C(N)N)C(=O)N[C@@H](Cc1ccccc1)C(N)=O` (H-GGF[Tle]FRF-NH2), for which the pEC50 is 5.74.

For `N=C(N)NCCC[C@H](NC(=O)[C@H](Cc1ccccc1)NC(=O)[C@H](CCO)NC(=O)[C@H](Cc1ccccc1)NC(=O)CNC(=O)CN)C(=O)N[C@@H](Cc1ccccc1)C(N)=O` (H-GGF[hSer]FRF-NH2), the pEC50 was 6.43.

As for `N=C(N)NCCC[C@H](NC(=O)[C@H](Cc1ccccc1)NC(=O)[C@H](CO)NC(=O)[C@H](Cc1ccccc1)NC(=O)CNC(=O)CNC(=O)[C@H](CCCCN)NC(=O)[C@H](CCCCN)NC(=O)[C@H](CCCNC(=N)N)NC(=O)[C@H](CO)NC(=O)[C@H](Cc1ccc(O)cc1)NC(=O)CN)C(=O)N[C@@H](Cc1ccccc1)C(N)=O` (H-GYSRKKGGFSFRF-NH2), the pEC50 is 6.73.

As for `NCCCC[C@H](N)C(=O)NCC(=O)NCC(=O)N[C@@H](Cc1ccccc1)C(=O)N[C@@H](CO)C(=O)N[C@@H](Cc1ccccc1)C(=O)N[C@@H](CCCN=C(N)N)C(=O)N[C@@H](Cc1ccccc1)C(N)=O` (H-KGGFSFRF-NH2), the negative logarithm of the EC50 (pEC50) was 5.77.

`NCCCC[C@H](NC(=O)[C@H](CCCCN)NC(=O)[C@H](CCCN=C(N)N)NC(=O)[C@H](CO)NC(=O)[C@H](Cc1ccc(O)cc1)NC(=O)CNC(=O)[C@@H](N)CC(N)=O)C(=O)NCC(=O)NCC(=O)N[C@@H](Cc1ccccc1)C(=O)N[C@@H](CO)C(=O)N[C@@H](Cc1ccccc1)C(=O)N[C@@H](CCCN=C(N)N)C(=O)N[C@@H](Cc1ccccc1)C(N)=O` (H-NGYSRKKGGFSFRF-NH2): the pEC50 was 7.02.

In the case of `CC(C)C[C@H](NC(=O)[C@H](CCC(=O)O)NC(=O)[C@H](CCC(=O)O)NC(=O)[C@H](C)NC(=O)[C@H](CC(C)C)NC(=O)[C@@H](N)CC(N)=O)C(=O)N[C@@H](CC(N)=O)C(=O)NCC(=O)N[C@@H](Cc1ccc(O)cc1)C(=O)N[C@@H](CO)C(=O)N[C@@H](CCCNC(=N)N)C(=O)N[C@@H](CCCCN)C(=O)N[C@@H](CCCCN)C(=O)NCC(=O)NCC(=O)N[C@@H](Cc1ccccc1)C(=O)N[C@@H](CO)C(=O)N[C@@H](Cc1ccccc1)C(=O)N[C@@H](CCCNC(=N)N)C(=O)N[C@@H](Cc1ccccc1)C(N)=O` (H-NLAEELNGYSRKKGGFSFRF-NH2), the pEC50 is 7.52.
